Data on nine molecules can be found in paper PMC5025877 (Circulation research, 2014).

For data set [1], the system named is Nox1. Put plainly: Nox1 phosphorylation in VSMCs, IP anti-p22phox / Western blot anti-STY. Format: cell-based, rat. The note with it: for Nox1 phosphorylation on agonist treatment (other agonists): VSMC, Online Figure III, timing may be agonist dependent. In a few lines: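 A7r5 rat aortic VSMCs in culture were stimulated with TNF-α, with or without PKC inhibitor pretreatment. Nox1 phosphorylation was detected by Western blotting with an anti-phospho-Ser/Thr/Tyr (anti-STY) antibody. n=3.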
(A western blot detects proteins with antibodies after separation by electrophoresis.)

Data set [2] relates to Nox1. Put plainly: superoxide in intact CosPhox cells with p47phox and NoxA1. Format: cell-based. The note with it: TNF-α (10 ng/ml), PDGF-BB (10 ng/ml), AngII (10^-7 M), PMA (10^-6 M), RLU/sec, n=4. In a few lines: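 Cos7 cells stably expressing p22phox (CosPhox) were transfected with p47phox, NoxA1, and either wild-type or T429A Nox1. Superoxide was read as luminescence (RLU/sec) in intact cells immediately after agonist addition. The unstimulated signal was subtracted from the agonist signal, and values were normalized to cell number.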

Data set [3] concerns NoxA1 activation domain (AD). Description: ITC binding of NoxA1 AD peptide with Nox1 peptides. The note with it: for Kd: read-out: Kd (affinity) for NoxA1 AD, n=3 independent experiments.
In data set [4] the test system is human recombinant PKC-βI. Description: dot blot. Format: biochemical. The conditions noted are these: anti-p-STY; total peptide by Ponceau staining. In a few lines: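 Input and product of the in vitro PKC-βI kinase reaction on the Nox1 T429 peptide were dot-blotted and probed with anti-p-STY. Total peptide was measured by Ponceau staining. Signal was quantified as the ratio of p-STY to total peptide. A phosphorylated T429 peptide was included.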

Data set [5] deals with human recombinant PKC-βI. Put plainly: ITC in vitro kinase reaction of recombinant PKC-βI with Nox1 peptide. In kind it is biochemical. The conditions noted are these: slow return to baseline after heat of dilution.
Data set [6] deals with Nox1. Description: ROS production by CM-H2DCF fluorescence in VSMCs. In kind it is cell-based, murine. In outline: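 Cultured aortic VSMCs from C57Bl6/J (WT) and Nox1-/y mice were pretreated with the test compound (a PKC inhibitor), then stimulated with TNF-α. ROS were imaged by CM-H2DCF fluorescence, with nuclei counterstained with ToPro3.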
Data set [7] has as its system VSMCs. Description: VSMC migration to TNF-α. Format: cell-based, murine. In outline: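 Aortic VSMCs from WT C57Bl6/J and Nox1-/y mice were pretreated with the test compound (a PKC inhibitor), and their migration to TNF-α was counted. n=5–15.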
The test system of data set [8] is NADPH oxidase. Format: cell-based, rat. The note with it: VSMC membrane fractions, lucigenin, RLU, n=5–15; for TNF-α-primed NADPH oxidase activity, effect of inhibitor: TNF-α pre-treatment. In outline: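 Cultured rat (A7r5) aortic VSMCs were pretreated with the test compound (a PKC inhibitor) or with the flavoenzyme inhibitor DPI, then stimulated with TNF-α. NADPH oxidase activity was measured by lucigenin-enhanced chemiluminescence and reported as relative light units. n=5–15.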

For data set [9], the system named is p47^phox. Description: p47phox membrane recruitment. Format: cell-based. The note with it: WT versus T429A Nox1; Online Figure VIII.
Data set [10] relates to NoxA1. Description: NoxA1 membrane recruitment in CosPhox cells. In kind it is cell-based. The note with it: n=4. In a few lines:
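CosPhox cells (Cos7 stably expressing p22phox, p47phox and p67phox) expressed p22phox, NoxA1, and either WT or T429A Nox1. After TNF-α treatment, membrane fractions were isolated and immunoblotted for NoxA1. Whole-cell lysates taken before membrane isolation were probed for GAPDH. n=4 independent experiments.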

The nature of data set [11]: circular dichroism of peptides. In kind it is physicochemical. The conditions noted are these: negative dip below 200 nm, near-zero shoulders at longer wavelengths.
Data set [12] has as its target T1, phosphorylated Nox1 peptide (peptide containing phosphorylated Nox1 at T429).
T1 chain: KLKTQKIYF
Description: ITC.

“Also recorded” adds a separate entry of the source.

Consider `CCCCCCCCCCCCCC(=O)O[C@@H]1[C@@H](C)[C@@]2(O)[C@@H](C=C(CO)C[C@]3(O)C(=O)C(C)=C[C@@H]23)[C@@H]2C(C)(C)[C@]12OC(C)=O` [PMA, phorbol myristate acetate, reference compound], for which the “Nox1 phosphorylation on agonist treatment (other agonists)” value in [1] is reported as “phosphorylation of VSMC Nox1 occurs”. In addition, in data set [2], the “agonist-stimulated cellular superoxide, T429A Nox1” value is “does not require phosphorylation of T429” and the “agonist-stimulated cellular superoxide, WT Nox1” value is on record as “increased”.
In the case of KLKTQKIYF [Nox1 peptide], in data set [3], the “interaction with NoxA1 (in words)” value was “no measurable interaction” and the equilibrium dissociation constant (Kd) is greater than 100000 nM. Moreover, the “phosphorylation by PKC-βI, dot blot” value in data set [4] is reported as “confirms phosphorylation”. Also, the “phosphorylation by PKC-βI (heat of reaction)” value in data set [5] is on record as “substrate for PKC-βI”.
For TNF-α, the “Nox1 phosphorylation on agonist treatment” value in data set [1] (cultured A7r5 rat aortic VSMCs, n=3) is recorded as “increased Nox1 phosphorylation”. Also, the “ROS production on TNF-α” value in data set [6] (WT versus Nox1^-/y VSMCs) was “robust ROS production in WT but not Nox1^-/y VSMCs”. Besides, in [7] (Nox1^-/y VSMCs compared), the “VSMC migration to TNF-α” value is given as “requires Nox1”. In data set [8], the “NADPH oxidase activity on TNF-α pre-treatment” value is reported as “primes NADPH oxidase activity”. Also, in [2], the “agonist-stimulated cellular superoxide, T429A Nox1” value was “markedly attenuated” and the “agonist-stimulated cellular superoxide, WT Nox1” value is reported as “increased”. Moreover, the “p47phox membrane recruitment on TNF-α” value in [9] is “WT but not T429A Nox1 caused a recruitment of p47^phox to the membrane”. In addition, the “NoxA1 membrane translocation following TNF-α, T429A Nox1” value in [10] (CosPhox cells with T429A Nox1) is “prevented”. In data set [10] (CosPhox cells with p22phox, p47phox, NoxA1, WT Nox1), the “TNF-α-induced NoxA1 membrane recruitment, WT Nox1” value is recorded as “recruitment of NoxA1 to the membrane”.
Turning to `COc1c(C[C@@H](C)OC(=O)Oc2ccc(O)cc2)c2c3c(C[C@@H](C)OC(=O)c4ccccc4)c(OC)c(=O)c4c(O)cc(OC)c(c5c(OC)cc(O)c(c1=O)c52)c43` [CalC, Calphostin C, reference compound], the “TNF-α-stimulated Nox1 phosphorylation, effect of pretreatment” value in [1] (cultured A7r5 rat aortic VSMCs, TNF-α, n=3) is listed as “inhibited”. Also, in data set [6] (WT murine VSMCs, TNF-α), the “Nox1-dependent ROS production, effect of pretreatment” value is on record as “abrogated”. The “TNF-α-mediated migration, effect of pretreatment” value in data set [7] (WT murine VSMCs, n=5–15) is given as “blocked”. Further, in data set [8], the “TNF-α-primed NADPH oxidase activity, effect of inhibitor” value was “completely abolished”.
Take `c1ccc2c(c1)[I+]c1ccccc1-2` [DPI]: the “TNF-α-primed NADPH oxidase activity, effect of inhibitor” value in [8] is listed as “completely abolished”.
For “angiotensin II (DRVYIHPF; Angiotensin-2; UniProt P01019 25-32, looked up) [AngII, reference compound]”, in data set [2], the “agonist-stimulated cellular superoxide, T429A Nox1” value was “markedly attenuated” and the “agonist-stimulated cellular superoxide, WT Nox1” value was “increased”.
KLKT*QKIYF [pNox1 peptide]: the dissociation constant (Kd) in data set [3] came to 1500 ± 300 nM. In addition, the “secondary structure by circular dichroism” value in data set [11] is recorded as “unstructured; also recorded: characteristic random coil signals”.

B1: PDGF-BB: platelet-derived growth factor-BB (protein, UniProt P01127 82-190, looked up)
Platelet-derived growth …: SLGSLTIAEPAMIAECKTRTEVFEISRRLIDRTNANFLVWPPCVEVQRCSGCCNNRNVQCRPTQVQLRPVQVRKIEIVRKKPIFKKATVTLEDHLACKCETVAAARPVT
modifications: homodimer BB
Regarding B1, the “Nox1 phosphorylation on agonist treatment (other agonists)” value in data set [1] is recorded as “phosphorylation of VSMC Nox1 occurs”. In addition, in data set [2], the “agonist-stimulated cellular superoxide, T429A Nox1” value is listed as “markedly attenuated” and the “agonist-stimulated cellular superoxide, WT Nox1” value is reported as “increased”.

B2: NoxA1 activation domain peptide (peptide)
chain: EPVDFLGKAKVVASAIP
modifications: not checked
As to B2, in data set [12], the Kd was 1500 nM and the stoichiometry N came out at 0.86.

For orientation: Kd means the free concentration of one partner at which half of the binding sites on the other are occupied at equilibrium, for simple one-to-one binding. As a reminder, the stoichiometry N is the number of molecules, sites or subunits per partner or assembly.
